In PMC4872390 (The American journal of Chinese medicine, 2015):
Where two headings read alike, the source gives them in different places.

Key:
[1] = test system: 3A4; conditions: 1 μM ketoconazole; corresponding probe reaction; ref Linder et al., 2009; cited from earlier work
[2] = assay type: in vivo; conditions: mice, ABT vs. no ABT
[3] = target: CYP 2C19 (Homo sapiens, UniProt P33261); assay: Incubation of D or DA with recombinant human CYP 2C19; assay type: in vitro ADME; conditions: for conversion to DOH or metabolites by 2C19 in the absence of NADPH: incubated in the absence of NADPH; for average velocity of 2C19 in the first 10 minutes: recombinant 2C19, substrate 6 μM
Sequence of CYP 2C19 (P33261 whole entry): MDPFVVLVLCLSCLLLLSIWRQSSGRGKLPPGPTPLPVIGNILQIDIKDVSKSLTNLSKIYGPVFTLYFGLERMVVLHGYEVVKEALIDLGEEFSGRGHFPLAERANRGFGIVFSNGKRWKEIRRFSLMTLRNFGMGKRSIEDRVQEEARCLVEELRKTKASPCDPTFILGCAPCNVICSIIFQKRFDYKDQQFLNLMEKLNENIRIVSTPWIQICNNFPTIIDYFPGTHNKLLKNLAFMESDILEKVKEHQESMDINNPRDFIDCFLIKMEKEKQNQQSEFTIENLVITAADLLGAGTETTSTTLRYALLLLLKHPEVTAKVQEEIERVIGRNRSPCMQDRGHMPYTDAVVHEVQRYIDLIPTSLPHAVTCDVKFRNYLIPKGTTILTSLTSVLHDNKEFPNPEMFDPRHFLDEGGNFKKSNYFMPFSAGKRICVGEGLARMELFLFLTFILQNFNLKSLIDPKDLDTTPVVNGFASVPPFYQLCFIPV

[4] = test system: human liver microsome (HLM); assay: In vitro metabolism in human liver microsomes; assay type: in vitro ADME; conditions: substrate 6 μM, 60 minutes; for effect of NBN and ketoconazole together on metabolism by HLM: 10 μM NBN + 2 μM ketoconazole
Outline: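 Human liver microsomes at 1 mg/mL in 50 mM potassium phosphate (pH 7.4) with 1 mM NADPH and 6 μM substrate; final methanol 0.5% (v/v). Inhibitors came from DMSO stocks (DMSO at most 0.5% v/v). NBN at 10 μM and ketoconazole at 2 μM were added with the substrate. Incubated at 37°C for 1 hour, then extracted and quantitated. Three or more independent experiments.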

[5] = target: CYP 3A4 (Homo sapiens, UniProt P08684); assay: Incubation of D or DA with recombinant human CYP 3A4; assay type: in vitro ADME; conditions: recombinant 3A4; substrate 6 μM
Sequence of CYP 3A4 (P08684 whole entry): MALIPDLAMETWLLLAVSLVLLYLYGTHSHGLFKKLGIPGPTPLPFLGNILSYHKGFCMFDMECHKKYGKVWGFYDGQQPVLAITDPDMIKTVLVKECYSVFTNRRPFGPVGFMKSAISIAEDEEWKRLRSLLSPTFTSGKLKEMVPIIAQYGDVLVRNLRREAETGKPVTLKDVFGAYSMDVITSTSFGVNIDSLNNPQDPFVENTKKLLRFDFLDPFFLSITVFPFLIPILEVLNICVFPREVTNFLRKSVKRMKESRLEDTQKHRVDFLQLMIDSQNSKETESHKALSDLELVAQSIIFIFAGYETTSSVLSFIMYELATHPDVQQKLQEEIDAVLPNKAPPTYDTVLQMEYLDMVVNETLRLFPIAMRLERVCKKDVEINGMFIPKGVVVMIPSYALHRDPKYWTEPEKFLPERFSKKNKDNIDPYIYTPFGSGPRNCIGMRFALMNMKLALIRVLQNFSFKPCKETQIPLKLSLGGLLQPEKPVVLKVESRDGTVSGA

[6] = assay type: in vivo, human
[7] = ref Zhang et al., 2015, cited from earlier work
[8] = rats, ref Li et al., 2013b, cited from earlier work
[9] = rats; ref Song et al., 2011; cited from earlier work
[10] = test system: 2C19; conditions: 10 μM NBN; corresponding probe reaction; ref Linder et al., 2009; cited from earlier work

SMILES | increase of plasma level by ABT pretreatment ([2]; 1 hour after D/DA dose) | increase of prostate content by ABT pretreatment ([2]; 1 hour after D/DA dose) | increase of plasma level by ABT pretreatment ([2]; 2 hours after D/DA dose) | increase of prostate content by ABT pretreatment ([2]; 2 hours after D/DA dose) | conversion to DOH or metabolites by 2C19 in the absence of NADPH [3] | average velocity of 2C19 in the first 10 minutes [3] | effect of NBN and ketoconazole together on metabolism by HLM [4] | average velocity of 3A4 in the first 10 minutes [5] | further results
CC(=O)N1CCN(c2ccc(OCC3COC(Cn4ccnc4)(c4ccc(Cl)cc4Cl)O3)cc2)CC1 (centres unmarked) [ketoconazole] | – | – | – | – | – | – | – | – | inhibition of 3A4 activity in HLM [1]: 59%
C/C=C(/C)C(=O)O[C@H]1Cc2cc3ccc(=O)oc3cc2OC1(C)C [DA, decursinol angelate] | 30 fold | 18 fold | 30 fold | 48 fold | not able to convert | 60 pmol D or DA per minute per pmol CYP | additive manner | 5 pmol per minute per pmol CYP | effect of 3A4 inhibitor ketoconazole (KCZ) on metabolism by HLM ([4]; 2 μM ketoconazole, 1 mg/mL HLM): greater extent of inhibition of DA conversion to DOH and metabolite N8; effect of 2C19*17 allele on plasma AUC0–48h ([6]; human subjects by CYP SNP genotype): trend of gene-dose effect; plasma AUC0–48h compared among three racial groups (Caucasian, Hispanic, Asian) ([6]; human subjects, Kruskal-Wallis test, p<0.05): statistically different among three groups; variation in the Cmax and AUC0–48h among subjects ([7]; healthy human subjects, single dose): ≤ 60 fold
CC1(C)Oc2cc3oc(=O)ccc3cc2C[C@@H]1O [DOH, decursinol] | 1.5–2 fold | 1.5–2 fold | 1.5–2 fold | 1.5–2 fold | – | – | – | – | AUC of plasma DOH ([8]; equal moles by oral gavage): 65012 ng·h/mL; AUC ratio, DOH group vs. D/DA group ([8]; equal moles by oral gavage): ~ 2.4 fold; tmax of plasma DOH peak ([8]; oral gavage): ~ 0.7 h; absorption (AUC-oral dose vs. AUC-i.v.) [9]: ~ 45%; urinary excretion of free DOH, share of D/DA ingested ([7]; human subjects): < 1%
CCC1(c2ccccc2)NC(=O)N(Cc2ccccc2)C1=O (single isomer, unassigned; (+)) [NBN, (+)-N-3-benzylnirvanol] | – | – | – | – | – | – | – | – | inhibition of 2C19 activity in HLM [10]: 55%
CC(C)=CC(=O)O[C@H]1Cc2cc3ccc(=O)oc3cc2OC1(C)C [D, decursin] | 32 fold | 61 fold | 26 fold | 61 fold | not able to convert | 60 pmol D or DA per minute per pmol CYP | additive manner | 4 pmol per minute per pmol CYP | effect of 2C19 inhibitor NBN on metabolism by HLM ([4]; 10 μM NBN, 1 mg/mL HLM): retarded the disappearance of D
